Assay results published in ChEMBL document CHEMBL4251709, “Synthesis, Biological Investigation, and Structural Revision of Sielboldianin A” (J Nat Prod, 2018).

Tests used:
HepG2 [1] = test: Antioxidant activity in human HepG2 cells assessed as inhibition of ABAP-induced peroxyl radical generation incubated for 60 mins measured for 60 mins by DCFH-DA probe based fluorescence assay; assay type: functional, cell-based; conditions: HepG2, 1 h
Procedure, shortened: (§1)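 HepG2 cells grown in MEM Earle's with gentamycin, L-alanyl-L-glutamine, nonessential amino acids, sodium pyruvate and 10% FBS at 37 °C, 5% CO2. 80 000 cells per well were seeded 24 h ahead, ~50% confluent at testing. Sesquiterpenoids were dissolved in DMSO, giving 1% DMSO final in all wells including controls. IC50 from dose–response Hill-slope fit, three experiments, mean ± SD.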

HepG2 [2] = test: Antioxidant activity in human HepG2 cells assessed as inhibition of cumene hydroperoxide-mediated lipid peroxidation incubated for 60 mins followed by cumOOH addition for 60 mins measured for 60 mins by C11-BODIPY probe based fluorescence assay; assay type: functional, cell-based; conditions: HepG2, 1 h; procedure, shortened: as §1
K562 = test: Cytotoxicity against human K562 cells assessed as inhibition of cell growth after 5 days by MTT assay; assay type: cell-based; conditions: K562, 120 h
Procedure, shortened: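 K562 cells kept in antibiotic-free RPMI with 2-mercaptoethanol (2 μM), L-glutamine (2 mM) and 10% FCS. 100 μL of cells at 40 000 cells/mL were mixed with 100 μL of serially diluted compound (DMSO stock) in medium, with a drug-free control. Incubation 5 days, 37 °C, 5% CO2. MTT (3 mg/mL) for 3 h, formazan taken up in DMSO, read at 540 and 690 nm. IC50 as % of control growth, three experiments.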

| SMILES | IC50 (HepG2 [1]) [µM] | IC50 (HepG2 [2]) [µM] | IC50 (K562) [µM] |
| --- | --- | --- | --- |
| CC(C)=CCC[C@](C)(O)c1ccc(C)cc1 | > 100 | > 100 | > 50 |
| Cc1ccc([C@]2(C)CC[C@@H](C(C)(C)O)O2)cc1O | 18 | 31 | > 50 |
| Cc1ccc([C@]2(C)CC[C@@H](C(C)(C)O)O2)cc1 | > 100 | > 100 | > 50 |
| O=c1c(O)c(-c2ccc(O)c(O)c2)oc2cc(O)cc(O)c12 [QUERCETIN] | 65 | 12 | 2.5 |
